Measured values of several laboratories.
Lines come from different studies, so protocols differ.
Target: SRSF protein kinase 2 (SRPK2, Homo sapiens, UniProt P78362)

Structure (SMILES) | effect on | technique | concentration | remaining binding
c1cnn2ncc(-c3ccnc(N4CCC45COC5)n3)c2c1 | binding | – | 1 µM | 70%
O=C(NCC1CCOCC1)c1n[nH]cc1NC(=O)c1c(F)cccc1F | binding | competition with immobilised ligand | 1 µM | 84%
N[C@@H]1CCN(c2nccc(-c3cnn4ncccc34)n2)C1 | binding | – | 1 µM | 100%
O=C(c1ccc(Nc2ncc(Cl)c(-c3ccc(Cl)s3)n2)cc1)N1CCC(N2CCCC2)CC1 | binding | competition with immobilised ligand | 1 µM | 89%
C[C@@H]1CCN(c2nccc(-c3cnn4ncccc34)n2)C1 | binding | – | 1 µM | 100%
N#Cc1ccc(Nc2ccc3[nH]c(=O)[nH]c3c2)c(Cl)c1 | cell-free assay | competition with immobilised ligand | 1 µM | 100%
C=CC(=O)N1CCC(C(=O)NCC(=O)N2CCN(c3nc(-c4cnc(N)nc4C(F)F)nc(N4CCOCC4)n3)CC2)CC1 | binding | competition with immobilised ligand | 1 µM | 100%
Cc1c(NC(=O)c2cc(C(N)=O)nc3cc(F)ccc23)c(C(F)(F)F)nn1Cc1ccc(C(C)(C)C)cc1 | cell-free assay | competition with immobilised ligand | 1 µM | 97%
CN(C)c1nccc(-c2cnc3ncccn23)n1 | binding | – | 1 µM | 100%
Nc1ncc2c(n1)-c1c([nH]c3ccc(C#CC4CC4)cc13)CCCC2 | binding | competition with immobilised ligand | 1 µM | 82%
Cc1nc(N2CC[C@@H](O)C2)ncc1-c1cc(C(F)(F)F)cc2[nH]ncc12 | binding | competition with immobilised ligand | 1 µM | 100%
F[C@@H]1CCN(c2nccc(-c3cnn4ncccc34)n2)C1 | binding | – | 1 µM | 80%
CCOC(=O)c1cc2cc(-c3cc(C(=O)NCc4ccc(C(=O)O)cc4)nn3C)ccc2[nH]1 | cell-free assay | competition with immobilised ligand | 0.1 µM | 100%
COc1cnc(Nc2cccc(S(N)(=O)=O)c2)nc1N1CCN(c2ccccc2)CC1 | binding | competition with immobilised ligand | 1 µM | 87%
C[C@@H]1CN(c2cc(-c3nn(C)c4ccc(OC5(C)CC5)cc34)ncn2)C[C@H](C)O1 | cell-free assay | competition with immobilised ligand | 1 µM | 88%
O=C(c1ccc(Nc2nccc(-c3cc4ccccc4s3)n2)cc1)N1CCC(N2CCCC2)CC1 | binding | competition with immobilised ligand | 1 µM | 92%
Cc1cnn2ncc(-c3ccnc(N(C)C)n3)c2c1 | binding | – | 1 µM | 100%
O=C(NCCCN1CCOCC1)c1ccc(Nc2ncc(Cl)c(-c3ccc(Cl)s3)n2)cc1 | binding | competition with immobilised ligand | 1 µM | 75%
O=C(N1CCS(=O)(=O)CC1)N1C[C@H](c2ccc(OC(F)(F)F)cc2)C[C@H](c2nc(C3CC3)no2)C1 | cell-free assay | competition with immobilised ligand | 1 µM | 100%
C[C@@H](c1ccc(-n2cnc3c(N)ncnc32)cc1)N1CCc2nn(C)c(Cc3ccccc3)c2C1=O | binding | competition with immobilised ligand | 0.1 µM | 83%
COc1ncc2cc3ccccc3nc2c1C#N | cell-free assay | competition with immobilised ligand | 5 µM | 100%
